Test [1] relates to B16. Put plainly: Inhibition of murine B16 melanoma cell proliferation measured by the MTT assay. Format: functional, cell-based. Conditions: Mus musculus. A digest of the protocol: (§1)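 Murine L1210 leukemia and B16 melanoma cells were grown in RPMI 1640 with 10% fetal calf serum, 2 mM L-glutamine, penicillin/streptomycin and 10 mM HEPES (pH 7.4). Cells were exposed to nine serial drug dilutions in triplicate for about four doubling times (L1210 48 h, B16 96 h), then read by microculture tetrazolium (MTT) assay. IC50 is the concentration halving optical density versus untreated controls, averaged over ≥2 independent experiments.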

Test [2] deals with L1210. Description: Inhibition of murine L1210 leukemia cell proliferation measured by the MTT assay. Format: functional, cell-based. Conditions: Mus musculus. A digest of the protocol: as §1
(Tetrazolium assays rely on reduction of a dye to a coloured formazan, in cell work by metabolically active cells.)

Test [3] concerns Mus musculus. Put plainly: Long-term survivors among 14 mice infected with P388 leukemia, scored on day 60 at 40 mg/kg dose on day 1. Format: functional. A digest of the protocol:
(§2)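 B6D2F1 mice in groups of 6–7 were inoculated ip on day 0 with 10^6 P388 cells. Dihydrochloride salts were dissolved in water and given iv on day 1 or on days 1, 5 and 9. Doses ranged from a low nontoxic dose to a toxic one. Long-term survivors were counted at day 60.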

Test [4] concerns Mus musculus. Description: Percent median survival time of mice injected with P388 leukemia, at a subcutaneous compound dose of 20 mg/kg. Type of test: functional.
The species entered for test [5] is Mus musculus. Put plainly: Long-term survivors among 14 mice infected with B16 melanoma, scored on day 90 at optimal dose on days 1-9.
Test [6] deals with Mus musculus. Put plainly: Percent median survival time of mice injected with P388 leukemia, at a intravenous compound dose of 40 mg/kg.
For test [7], the system named is Mus musculus. Put plainly: Percent median survival time of mice injected with B16 melanoma, at a intraperitoneal compound dose of 2.5-5 mg/kg.
The subject of test [8] is Mus musculus. Description: Long-term survivors among 12 mice infected with P388 leukemia, scored on day 60 at 10 mg/kg dose. Type of test: functional. A digest of the protocol: as §2
Test [9] concerns Mus musculus. Description: Long-term survivors among 18 mice infected with P388 leukemia, scored on day 60 at 40 mg/kg dose. Type of test: functional. A digest of the protocol:
as §2

Test [10] relates to Mus musculus. Put plainly: Percent median survival time of mice intraperitoneally injected with P388 leukemia was determined from tested at 10 mg/kg at day1,5,9 dose to that of control. Format: functional. A digest of the protocol: (§3)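 P388 leukemia in B6D2F1 mice (groups of 6–7), 10^6 cells inoculated ip on day 0. Dihydrochloride salts were dissolved in water and given iv on day 1 or on days 1, 5, 9. Three doses were tested, then five if active. %T/C = median survival treated/control × 100, reported at the optimal dose (no toxic death, weight loss <20%), from one or two representative experiments.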

Test [11] concerns Mus musculus. Description: Percent median survival time of mice intraperitoneally injected with P388 leukemia was determined from tested at 40 mg/kg at day1 dose to that of control. Format: functional. Conditions: route intraperitoneal. A digest of the protocol:
as §3

Test [12] relates to Mus musculus. Description: Long-term survivors among 14 mice infected with B16 melanoma, scored on day 90 at 2.5 mg/kg dose.
The subject of test [13] is Mus musculus. Description: Percent median survival time of mice injected with B16 melanoma, at a intraperitoneal compound dose of 2.5 mg/kg.
Test [14] concerns Mus musculus. Put plainly: Long-term survivors among 6 mice infected with P388 leukemia, scored on day 60 at 40 mg/kg dose on day 1, 5, 9. Type of test: functional. A digest of the protocol: as §2
Test [15] deals with Mus musculus. Description: Long-term survivors among 7 mice infected with P388 leukemia, scored on day 90 at 10 mg/kg dose. Type of test: functional.
In test [16] the test system is Mus musculus. Description: Long-term survivors among 6 mice infected with P388 leukemia, scored on day 60 at 40 mg/kg dose on day 1. Format: functional. A digest of the protocol: as §2
The subject of test [17] is Mus musculus. Put plainly: Percent median survival time of mice intraperitoneally injected with P388 leukemia was determined from tested at 40 mg/kg at day1,5,9 dose to that of control. Conditions: route intraperitoneal. Type of test: functional. A digest of the protocol:
as §3

Test [18] has as its system Mus musculus. Put plainly: Percent median survival time of mice injected with B16 melanoma, at a intraperitoneal compound dose of 10 mg/kg.
Test [19] concerns Mus musculus. Description: Long-term survivors among 6 mice infected with P388 leukemia, scored on day 60 at 60 mg/kg dose on day 1. Type of test: functional. A digest of the protocol: as §2
The test system of test [20] is Mus musculus. Put plainly: Long-term survivors among 6 mice infected with B16 melanoma, scored on day 90 at 10 mg/kg dose.
Test [21] has as its system Mus musculus. Description: Percent median survival time of mice injected with P388 leukemia, at a intravenous compound dose of 60 mg/kg.
Test [22] has as its system Mus musculus. Put plainly: Long-term survivors among 7 mice infected with P388 leukemia, scored on day 90 at 5 mg/kg dose. Format: functional.
Test [23] deals with Mus musculus. Description: Long-term survivors among 6 mice infected with P388 leukemia, scored on day 60 at 20 mg/kg dose on day 1. Format: functional. A digest of the protocol:
as §2

The test system of test [24] is Mus musculus. Put plainly: Long-term survivors among 6 mice infected with P388 leukemia, scored on day 60 at 20 mg/kg dose on day 1, 5, 9. Type of test: functional. A digest of the protocol:
as §2

Test [25] relates to Mus musculus. Put plainly: Percent median survival time of mice intraperitoneally injected with P388 leukemia was determined from tested at 20 mg/kg at day1 dose to that of control. Type of test: functional. The settings on record: route intraperitoneal. A digest of the protocol:
as §3

For test [26], the system named is Mus musculus. Description: Percent median survival time of mice intraperitoneally injected with P388 leukemia was determined from tested at 20 mg/kg at day1,5,9 dose to that of control. The settings on record: route intravenous. Type of test: functional. A digest of the protocol: as §3
The test system of test [27] is Mus musculus. Put plainly: Percent median survival time of mice injected with B16 melanoma, at a intraperitoneal compound dose of 5 mg/kg.
The subject of test [28] is Mus musculus. Put plainly: Long-term survivors among 6 mice infected with P388 leukemia, scored on day 60 at 7.5 mg/kg dose. Format: functional. A digest of the protocol: as §2
In test [29] the test system is Mus musculus. Put plainly: Long-term survivors among 6 mice infected with P388 leukemia, scored on day 60 at 20 mg/kg dose. Type of test: functional. A digest of the protocol:
as §2

Test [30] has as its system Mus musculus. Put plainly: Long-term survivors among 7 mice infected with B16 melanoma, scored on day 90 at 20 mg/kg dose.
Test [31] relates to Mus musculus. Description: Percent median survival time of mice injected with P388 leukemia, at a intravenous compound dose of 7.5 mg/kg.
Test [32] relates to Mus musculus. Description: Percent median survival time of mice injected with B16 melanoma, at a intraperitoneal compound dose of 0.5 mg/kg.

Some results are limits rather than exact numbers.

As for `Cc1c2c(C(=O)NCCN(C)C)nccc2c(C)c2c1c1cc(OC(=O)CCCCC(=O)O)ccc1n2C`, the half-maximal inhibitory concentration (IC50) – broadly, the concentration at which inhibition is half-maximal – stood at 6.3 nM in test [1] and 45.9 nM in test [2]. Also, the LTS in test [3] is 11; in test [5] it was 4. Besides, the results for the T/C in test [4], in test [6] and in test [7] were above 600%, above 600% and 361%, respectively.

On to `Cc1c2c(C(=O)NCCN(C)C)nccc2c(C)c2c1c1cc(O)ccc1n2C`, for which the IC50 in test [1] is 3.4 nM; in test [2], 13.4 nM. Besides, the LTS is on record as 9 in [8], 15 in test [9] and 1 in test [12]. Besides, the results for the T/C in [10], in test [11] and in test [13] were above 600%, above 600% and 166%, respectively.

On to `Cc1c2ccnc(C(=O)NCCN(C)C)c2cc2c3cc(OC(=O)N4CCC(N5CCCCC5)CC4)ccc3n(C)c12`, for which the figures for the IC50 in test [1] and in test [2] were 2690 nM and 696 nM, respectively. Moreover, the LTS in test [14], in [15] and in test [16] was 0 throughout. Besides, the T/C (usually the ratio of treated to control) is 133% in test [11], 169% in [17] and 161% in test [18].

Take `CC(=O)Oc1ccc2c(c1)c1cc3c(C(=O)NCCN(C)C)nccc3c(C)c1n2C`: the IC50 was 6.1 nM in test [1] and 5.1 nM in test [2]. Further, the values for the LTS in [14], in test [19] and in test [20] were 0, 1 and 0, respectively. Moreover, the T/C in test [6] is on record as 275%; in test [21], 214%; in [18], 182%.

For the molecule `Cc1c2ccnc(C(=O)NCCN(C)C)c2cc2c3cc(OCC4C[C@@H]4c4ccccc4)ccc3n(C)c12` (some centres not stated), the IC50 in [1] stood at 279 nM; in test [2], 374 nM. Further, the LTS in test [22], in [23] and in [24] was 0 in each case. In addition, the T/C amounted to 102% in test [25], 99% in test [26] and 94% in test [27].

As for `Cc1c2cc[n+](C)cc2c(C)c2c1[nH]c1ccc(O)cc12` [ELLIPTINIUM], the IC50 in test [1] amounted to 106 nM; in test [2], 54.6 nM. The LTS in test [28], in [29] and in test [30] was 0 each time. In addition, the values for the T/C in test [4], in test [31] and in [32] were 138%, 112% and 133%, respectively.

These data come from ChEMBL document CHEMBL1132144, “Synthesis of 9-O-substituted derivatives of 9-hydroxy-5, 6-dimethyl-6H-pyrido[4,3-b]carbazole-1-carboxylic acid (2-(dimethylamino)ethyl)amide and their 10- and 11-methyl analogues with improved antitumor activity” (J Med Chem, 1999).
